Source: ChEMBL document CHEMBL1128434, “Gonadotropin-releasing hormone antagonists: novel members of the azaline B family” (1995)

Columns and labels:
Rattus norvegicus [1] = species on record: Rattus norvegicus; assay: Effect in the anti ovulatory assay (AOA) in rats expressed as no. of rats ovulating/No of rats treated at 2.5 mg; 2/7; assay type: functional
Rattus norvegicus [2] = species on record: Rattus norvegicus; assay: Effect in the anti ovulatory assay (AOA) in rats expressed as no. of rats ovulating/No of rats treated at 1.0 mg; 3/11; assay type: functional
Rattus norvegicus [3] = species on record: Rattus norvegicus; assay: Effect in the anti ovulatory assay (AOA) in rats expressed as no. of rats ovulating/No of rats treated at 0.5 mg; 4/4; assay type: functional
Rattus norvegicus [4] = species on record: Rattus norvegicus; assay: Duration of action measured using castrated male rat assay to inhibit luteinizing hormone release.; fully active at 48 hr but not at 72 hr; assay type: functional
Rattus norvegicus [5] = species on record: Rattus norvegicus; assay: Effect in the anti ovulatory assay (AOA) in rats expressed as no. of rats ovulating/No of rats treated at 0.5 mg; 6/6; assay type: functional
Rattus norvegicus [6] = species on record: Rattus norvegicus; assay: Effect in the anti ovulatory assay (AOA) in rats expressed as no. of rats ovulating/No of rats treated at 1.0 mg; 2/10; assay type: functional
[7] = target: T1, Gonadotropin-releasing hormone receptor (Rattus norvegicus) (UniProt P30969); assay: In vitro potency to inhibit GnRH-mediated LH secretion by cultured pituitary cells relative to [Ac-delta-Pro1,DFpa2,DTrp36]GnRH.; assay type: functional, cell-based; details: Pituitary gland cell
T1 sequence (whole entry): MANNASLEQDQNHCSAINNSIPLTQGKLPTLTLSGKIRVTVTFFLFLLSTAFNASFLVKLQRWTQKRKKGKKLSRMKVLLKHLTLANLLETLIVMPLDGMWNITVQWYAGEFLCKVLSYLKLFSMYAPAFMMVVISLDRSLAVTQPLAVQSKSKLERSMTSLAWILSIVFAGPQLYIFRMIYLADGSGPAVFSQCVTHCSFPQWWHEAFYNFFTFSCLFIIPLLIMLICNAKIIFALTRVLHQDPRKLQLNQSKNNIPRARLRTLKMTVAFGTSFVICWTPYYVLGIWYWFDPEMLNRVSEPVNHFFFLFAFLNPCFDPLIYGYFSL
Summary of the method: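 Dispersed rat pituitary cells in culture; antagonist inhibition of GnRH-stimulated LH secretion. Potency expressed relative to standard antagonist [Ac-Δ3Pro1,D4FPhe2,DTrp3,6]GnRH taken as 1.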

Rattus norvegicus [8] = species on record: Rattus norvegicus; assay: Effect in the anti ovulatory assay (AOA) in rats expressed as no. of rats ovulating/No of rats treated at 1.0 mg; 6/6; assay type: functional
Rattus norvegicus [9] = species on record: Rattus norvegicus; assay: Effect in the anti ovulatory assay (AOA) in rats expressed as no. of rats ovulating/No of rats treated at 2.5 mg; 0/9; assay type: functional
[10] = target: T1, Gonadotropin-releasing hormone receptor (Rattus norvegicus); assay: Duration of action measured using castrated male rat assay to inhibit luteinizing hormone release.; fully active at 72 hr; assay type: functional
Rattus norvegicus [11] = species on record: Rattus norvegicus; assay: Effect in the anti ovulatory assay (AOA) in rats expressed as no. of rats ovulating/No of rats treated at 0.5 mg; 6/7; assay type: functional
Rattus norvegicus [12] = species on record: Rattus norvegicus; assay: Effect in the anti ovulatory assay (AOA) in rats expressed as no. of rats ovulating/No of rats treated at 1.0 mg; 5/13; assay type: functional
Rattus norvegicus [13] = species on record: Rattus norvegicus; assay: Effect in the anti ovulatory assay (AOA) in rats expressed as no. of rats ovulating/No of rats treated at 2.5 mg; 0/7; assay type: functional
Rattus norvegicus [14] = species on record: Rattus norvegicus; assay: Effect in the anti ovulatory assay (AOA) in rats expressed as no. of rats ovulating/No of rats treated at 25 mg; 2/8; assay type: functional
Rattus norvegicus [15] = species on record: Rattus norvegicus; assay: Effect in the anti ovulatory assay (AOA) in rats expressed as no. of rats ovulating/No of rats treated at 100 mg; 0/4; assay type: functional
Rattus norvegicus [16] = species on record: Rattus norvegicus; assay: Effect in the anti ovulatory assay (AOA) in rats expressed as no. of rats ovulating/No of rats treated at 1.0 mg; 5/5; assay type: functional
Rattus norvegicus [17] = species on record: Rattus norvegicus; assay: Effect in the anti ovulatory assay (AOA) in rats expressed as no. of rats ovulating/No of rats treated at 2.5 mg; 4/8; assay type: functional

## CC(=O)N[C@H](Cc1ccc2ccccc2c1)C(=O)N[C@H](Cc1ccc(Cl)cc1)C(=O)N[C@H](Cc1cccnc1)C(=O)N[C@@H](CO)C(=O)N(C)[C@@H](Cc1ccc(O)cc1)C(=O)N[C@H](Cc1ccc(Nc2n[nH]c(N)n2)cc1)C(=O)N[C@@H](CC(C)C)C(=O)N[C@@H](CCCCNC(C)C)C(=O)N1CCC[C@H]1C(=O)N[C@H](C)N
Rattus norvegicus [1]
  No. of rats ovulated: 2

## CC(=O)N[C@H](Cc1cnc2ccccc2c1)C(=O)N[C@H](Cc1ccc(Cl)cc1)C(=O)N[C@H](Cc1cccnc1)C(=O)N[C@@H](CO)C(=O)N[C@@H](Cc1ccc(Nc2n[nH]c(N)n2)cc1)C(=O)N[C@H](Cc1ccc(Nc2n[nH]c(N)n2)cc1)C(=O)N[C@@H](CC(C)C)C(=O)N[C@@H](CCCCNC(C)C)C(=O)N1CCC[C@H]1C(=O)N[C@H](C)N
Rattus norvegicus [2]
  No. of rats ovulated: 3
Rattus norvegicus [3]
  No. of rats ovulated: 4

## CC(=O)N[C@H](Cc1ccc2ccccc2c1)C(=O)N[C@H](Cc1ccc(Cl)cc1)C(=O)N[C@H](Cc1cccnc1)C(=O)N[C@@H](CO)C(=O)N[C@@H](Cc1ccc(NC(=O)CCCCCNc2n[nH]c(N)n2)cc1)C(=O)N[C@H](Cc1ccc(NC(=O)CCCCCNc2n[nH]c(N)n2)cc1)C(=O)N[C@@H](CC(C)C)C(=O)N[C@@H](CCCCNC(C)C)C(=O)N1CCC[C@H]1C(=O)N[C@H](C)N
Rattus norvegicus [4]
  Duration of action: 48 h
Rattus norvegicus [5]
  No. of rats ovulated: 6
Rattus norvegicus [6]
  No. of rats ovulated: 2
[7]
  Relative potency: 0.48

## CC(=O)N[C@H](Cc1ccc2ccccc2c1)C(=O)N[C@H](Cc1ccc(Cl)cc1)C(=O)N[C@H](Cc1cccnc1)C(=O)N[C@@H](CO)C(=O)N[C@@H](Cc1ccc(Nc2n[nH]c(N)n2)cc1)C(=O)N[C@H](Cc1ccc(Nc2n[nH]c(N)n2)cc1)C(=O)N[C@@H](Cc1ccccc1)C(=O)N[C@@H](CCCCNC(C)C)C(=O)N1CCC[C@H]1C(=O)N[C@H](C)N
Rattus norvegicus [4]
  Duration of action: Intermediate
Rattus norvegicus [8]
  No. of rats ovulated: 6
Rattus norvegicus [9]
  No. of rats ovulated: 0

## CC(=O)Nc1ccc(C[C@H](NC(=O)[C@H](CO)NC(=O)[C@@H](Cc2cccnc2)NC(=O)[C@@H](Cc2ccc(Cl)cc2)NC(=O)[C@@H](Cc2ccc3ccccc3c2)NC(C)=O)C(=O)N[C@H](Cc2ccc(NC(C)=O)cc2)C(=O)N[C@@H](CC(C)C)C(=O)N[C@@H](CCCCNC(C)C)C(=O)N2CCC[C@H]2C(=O)N[C@H](C)N)cc1
[10]
  Duration of action: 72 h
Rattus norvegicus [11]
  No. of rats ovulated: 6
Rattus norvegicus [12]
  No. of rats ovulated: 5
Rattus norvegicus [13]
  No. of rats ovulated: 0

## CC[C@H](C)[C@H](NC(=O)[C@H](CC(C)C)NC(=O)[C@@H](Cc1ccc(Nc2n[nH]c(N)n2)cc1)NC(=O)[C@H](Cc1ccc(Nc2n[nH]c(N)n2)cc1)N(C)C(=O)[C@H](CO)NC(=O)[C@@H](Cc1cccnc1)NC(=O)[C@@H](Cc1ccc(Cl)cc1)NC(=O)[C@@H](Cc1ccc2ccccc2c1)NC(C)=O)C(=O)N1CCC[C@H]1C(=O)N[C@H](C)N
Rattus norvegicus [14]
  No. of rats ovulated: 2
Rattus norvegicus [15]
  No. of rats ovulated: 0

## CC(=O)N[C@H](Cc1ccc2ccccc2c1)C(=O)N[C@H](Cc1ccc(Cl)cc1)C(=O)N[C@H](Cc1cccnc1)C(=O)N[C@@H](CO)C(=O)N[C@@H](Cc1ccc(NC(=O)CCl)cc1)C(=O)N[C@H](Cc1ccc(NC(=O)CCl)cc1)C(=O)N[C@@H](CC(C)C)C(=O)N[C@@H](CCCCNC(C)C)C(=O)N1CCC[C@H]1C(=O)N[C@H](C)N
Rattus norvegicus [16]
  No. of rats ovulated: 5
Rattus norvegicus [17]
  No. of rats ovulated: 4
